High-throughput results as filed in PubChem.
Pemphigus Ab inh = inhibitors of pemphigus antibody binding to DSG3, primary screen, biochemical, bead-based, flow cytometry, scFv-GFP | DSG3-coupled beads, scFv-anti-DSG3-GFP binding; active compounds read low | Desmoglein-3 (Homo sapiens), P32926 | 0.48% of 310,000 active | AID 588358, 2011 | binding (percent of control), % at 10 µM;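 active = binding more than 3 SD below its plate's average and above zero; inconclusive = below that plate limit but binding exactly zero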;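 note: hits lower antibody fragment binding to DSG3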
LMPTP block = LMPTP phosphatase inhibitors, primary screen, biochemical, fluorescence intensity, uHTS; recombinant LMPTP-A, OMFP fluorogenic substrate; 0.22% of 360,000 active; inhibition, % at 20 µM;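 active = compounds that cut the enzyme signal by at least half of the control window in the single-dose screen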;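 note: plate controls were DMSO wells with enzyme plus substrate for no effect and substrate without enzyme for full effect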
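Assay system: LMPTP-A enzyme. Input: 0.625 nM LMPTP-A final. Probe or stimulus: 400 µM OMFP. Compound dosing: single 20 µM dose. Schedule: 50 min dark incubation at room temperature. Detection: fluorescence intensity of OMFP turnover product. Read-out: percent inhibition versus substrate-only and uninhibited controls. Benchmarks: no-enzyme low control, uninhibited high control.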
Scp-1 inhibitor = Scp-1 phosphatase inhibitors, primary screen, biochemical, colorimetric, uHTS. inhibition, % at 20 µM. Carboxy-terminal domain RNA polymerase II polypeptide A small phosphatase 1 (Homo …. Recombinant Scp1, phosphopeptide, malachite green phosphate absorbance. 0.88% of 340,000 active;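 active = inhibition above about 50% at 20 µM, limit read from the data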;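 note: plate controls were DMSO wells with enzyme for no effect and wells lacking enzyme for full effect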
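Test system: SCP-1 phosphatase catalytic domain, residues 76-261; measured by: colorimetric phosphate reagent with accelerator and stabiliser, absorbance at 630 nm; timing: enzyme reaction 45 min at room temperature, colour 5 min, stabilisation 30 min; also added: Phosphorylated 17-residue peptide substrate; compound dosing: one concentration, 20 µM, with 1.0% DMSO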
SUMO1-SIM PPI = modulators of SUMO1 protein-protein interactions, primary screen, biochemical, uHTS. Small ubiquitin-related modifier 1 (Homo sapiens), P63165. SUMO1 binding to a labelled peptide, TR-FRET, 1 h. inhibition, % at 20 µM. 0.33% of 360,000 active. AID 602429, 2012; in the data active = inhibition above about 37%
Target sequence (P63165 whole entry, looked up): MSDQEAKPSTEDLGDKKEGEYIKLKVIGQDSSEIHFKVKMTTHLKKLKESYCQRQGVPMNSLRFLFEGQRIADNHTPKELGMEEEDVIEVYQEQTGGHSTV
STEP block = STEP phosphatase inhibitors, primary screen, biochemical, fluorescence intensity, uHTS. recombinant STEP, OMFP fluorogenic substrate. inhibition, % at 20 µM. 0.25% of 360,000 active;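 active = inhibition at 20 µM, scaled per plate between control wells, above about 37%, limit read from the data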;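 note: 0% = DMSO with enzyme and substrate and 100% = substrate only without enzyme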
Target sequence (P54829 whole entry, looked up): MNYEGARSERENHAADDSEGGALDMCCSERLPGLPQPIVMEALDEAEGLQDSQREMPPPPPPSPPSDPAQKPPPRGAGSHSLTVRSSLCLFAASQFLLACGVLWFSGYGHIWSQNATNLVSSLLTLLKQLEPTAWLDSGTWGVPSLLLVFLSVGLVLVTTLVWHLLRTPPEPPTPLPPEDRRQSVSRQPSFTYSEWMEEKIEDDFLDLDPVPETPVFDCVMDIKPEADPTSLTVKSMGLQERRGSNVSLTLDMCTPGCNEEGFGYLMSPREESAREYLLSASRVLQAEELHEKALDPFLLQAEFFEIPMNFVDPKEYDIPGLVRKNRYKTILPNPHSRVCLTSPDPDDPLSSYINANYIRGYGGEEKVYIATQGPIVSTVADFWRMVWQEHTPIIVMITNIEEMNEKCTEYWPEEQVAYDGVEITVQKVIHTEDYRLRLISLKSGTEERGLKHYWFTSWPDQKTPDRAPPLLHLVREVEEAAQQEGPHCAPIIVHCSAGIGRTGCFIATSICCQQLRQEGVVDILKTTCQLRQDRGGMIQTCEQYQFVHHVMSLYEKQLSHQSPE
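Material: STEP (striatal-enriched tyrosine phosphatase) enzyme, cell-free | Medium: 50 mM Bis-Tris pH 6.0 with 2.5 mM DTT and 0.005% Tween 20 | Read-out: Percent inhibition scaled to no-enzyme and uninhibited-enzyme controls, plate-pattern corrected | Signal: Fluorescence read at 480 nm ex / 540 nm em | Times: 20 min reaction, room temperature, in the dark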
Scp1 confirm = Scp-1 phosphatase inhibitors, retest, confirmation, biochemical, colorimetric, single concentration | shares compounds with Scp-1 inhibitor | recombinant SCP-1 catalytic domain, phosphate release, malachite green absorbance | inhibition, % at 20 µM | 61% of 2,500 active | AID 540281, 2011;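 note: plate controls were DMSO with enzyme for no effect and buffer wells lacking enzyme for full effect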
MG interference = colorimetric readout interference by compounds, confirmation, artefact control for Scp-1 inhibitor project, biochemical, single concentration; shares compounds with Scp-1 inhibitor; Colorimetric interference counterscreen, malachite green absorbance 630 nm; apparent inhibition (interference), % at 20 µM; 2,500 tested, under 10 active;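 note: compounds added after enzyme reaction finished so only phosphate colour detection is probed; plate controls were DMSO wells with completed Scp-1 reaction for no effect and substrate wells lacking enzyme for full effect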
Scp-1 Tm shift = Scp-1 binding by thermal shift, confirmation, orthogonal assay for Scp-1 inhibitor project, biophysical, differential scanning fluorimetry; shares compounds with Scp-1 inhibitor; Recombinant SCP1, Sypro Orange thermal shift Tm; thermal shift relative to vanadate control, % at 40 µM; 25% of 1,500 active; AID 540329, 2011;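 active = substances whose mean melting-temperature shift, as a percentage of the reference inhibitor's shift, reaches about 5.3%, limit read from the data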;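 note: 0% = Tm of DMSO wells and 100% = Tm with sodium orthovanadate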
* marks the source's active call; other numbers are inactive results; ? = inconclusive; nt = no result given. Rows were chosen to be rich in hits. Some 1.7% of all compounds tested hit in one or more screens of this group.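 Rule for the calls, unless noted: active = inhibition of at least 30% at 20 µM; inactive = the rest.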

SMILES	Pemphigus Ab inh	LMPTP block	Scp-1 inhibitor	SUMO1-SIM PPI	STEP block	Scp1 confirm	MG interference	others
Cc1ccn2cc(CCNC(=O)C3CC=CCC3C(=O)O)nc2c1 (stereo not given)	95	-5	55*	-4	-2	-6	-5
C=C(C)C(=O)Nc1cccc(C2=NOC3(C2)C[C@@H](C(N)=O)N(C(=O)C(=C)C)C3)c1 (stereo not given in full)	97	-1	70*	63*	3	62*	-9	Scp-1 Tm shift=-11
O=C1NC(=O)C2(CCCCCC2)N1	117	-3	-1	-5	-3	nt	nt
O=C1OCCOC2CCCc3oc(C4=CCCCC4)c1c32 (stereo not given)	nt	-1	nt	0	nt	nt	nt
CCCCCC(=O)Nc1cccc(C2=NOC3(C2)C[C@H](C(N)=O)N(C(=O)CCCCC)C3)c1 (stereo not given in full)	108	1	0	6	0	nt	nt
O=C(CN1C(=O)CCSc2ccc(S(=O)(=O)N3CCOCC3)cc21)Nc1ccccc1Cl	99	4	61*	2	6	46*	-8	Scp-1 Tm shift=-2
C=CCOc1ccc(/C=C\c2nc(O)c([N+](=O)[O-])c(=O)[nH]2)cc1OC	107	-1	62*	7	2	59*	-2	Scp-1 Tm shift=-8
O=C(NCCN1CCNC1=O)C1CCC(=O)N(CCc2ccccc2)C1 (stereo not given)	?	1	-8	0	0	-16	-12
Cc1ccc(S(=O)(=O)N2CCCC2CNC(=O)C(=O)Nc2ccc(F)cc2)cc1 (stereo not given)	121	1	-2	0	0	nt	nt
COC(=O)c1ccc(C(=O)Nc2ccc3nc(-c4cccnc4)[nH]c3c2)cc1	nt	-1	-7	31	-1	nt	nt
COC(=O)c1c(NC(=O)Cc2cccs2)sc2c1CCCC2	109	4	51*	7	7	73*	-12	Scp-1 Tm shift=0
C/C(=N\NC(=O)c1ccccc1O)c1ccc(NC(=O)c2ccccc2)cc1	nt	11	67*	-7	36	69*	-8	Scp-1 Tm shift=3
Cc1ccc(C(=O)O)cc1-c1ccc(/C=C2\SC(=O)N(CC(=O)Nc3ccccc3)C2=O)o1	99	47	73*	10	5	84*	-13	Scp-1 Tm shift=10*
COc1ccc(Cl)cc1C(=O)NCC(=O)OCc1ccccc1	103	0	-6	21	0	nt	nt
COc1ccc(C2=Nc3ccccc3N(C(=O)c3ccc(C(F)(F)F)cc3)C2C(=O)Nc2ccc3c(c2)OCCO3)cc1 (stereo not given)	nt	1	nt	-2	nt	nt	nt
c1cncc(CN=C2Nc3ccccc3CS2)c1	112	0	69*	3	0	-12	-12
CCOC(=O)c1cccc(NC(=O)Cn2cc3c(n2)CCC(C)C3)c1 (stereo not given)	105	0	68*	6	3	-1	-10
O=C(/C=C/c1ccco1)OCC(=O)N1CCCCC1	89	15	96*	-14	41*	51*	-20	Scp-1 Tm shift=-8
Cc1cccc2c(N=NC(=O)c3ccc(NS(=O)(=O)c4cccs4)cc3)c(O)[nH]c12	99	2	5	-5	-4	nt	nt
O=[N+]([O-])c1cc2c(c3cccnc13)COCO2	nt	13	62*	-21	0	52*	-10	Scp-1 Tm shift=-2
COc1ccc(C(=O)Nc2cnc3sc(C)nn3c2=O)cc1	102	-2	51*	4	-1	-17	-19
O=[N+]([O-])c1cccc(-c2csc(N/N=C/c3cccc(O)c3)n2)c1	102	5	72*	-8	6	51*	-13	Scp-1 Tm shift=19*
O=C(COC(=O)c1ccccc1)Nc1ccc2[nH]c(=O)[nH]c2c1	97	-1	-3	4	-3	nt	nt
CC(C)C[C@H]1COCCS(=O)(=O)N1Cc1ccc(Cl)c(Cl)c1	101	1	-11	-10	0	nt	nt
CC(=O)N1CCOc2ccc(S(=O)(=O)NC[C@H]3O[C@@H](n4ccc(=O)[nH]c4=O)[C@H](O)[C@@H]3O)cc21	96	-1	8	-1	-2	-17	-16
SMILES	Pemphigus Ab inh	LMPTP block	Scp-1 inhibitor	SUMO1-SIM PPI	STEP block	Scp1 confirm	MG interference	others
O=C1NC(=O)C2(COC(c3ccccc3Cl)OC2)S1 (stereo not given)	111	-2	-4	3	-3	nt	nt
CN(C(=O)CN(C)S(=O)(=O)c1ccc(F)cc1)c1c(N)n(Cc2ccccc2)c(=O)[nH]c1=O	111	0	5	2	-5	nt	nt
CCOc1cc(/C=N/Nc2ccccc2Cl)ccc1OCC(=O)O	98	1	54*	24	14	16	-12
CC(=O)Nc1ccc(S(=O)(=O)NC2CCS(=O)(=O)C2)cc1Cl (stereo not given)	100	0	-7	-3	2	nt	nt
COc1ccc(C(=O)O/N=C2\C(=O)N(C)c3ccccc32)cc1	110	-2	52*	-21	0	-15	-18
CCOC(=O)c1cnc2c(C)c(-c3ccccc3)[nH]n2c1=O	100	0	69*	0	2	-18	-24
O=Cc1cccn1Cc1ccccc1[N+](=O)[O-]	95	-1	-3	-5	-2	nt	nt
O=C(Nc1ccc(-c2ccccc2)cc1)c1ccco1	106	0	59*	1	1	-16	-18
O=C(Nc1ccccc1)c1ccc2nc(-c3ccco3)c(-c3ccco3)nc2c1	94	42	71*	33	4	15	-15
O=c1cc(-c2ccncc2)oc2c1ccc1ccccc12	114	-2	-5	-11	3	nt	nt
Cc1nn(-c2ccccc2)c(=O)c2ccccc12	106	-1	-7	-1	-2	nt	nt
CCOc1ccc(C=NNc2ccc(S(=O)(=O)Nc3ccccc3C(=O)O)cc2[N+](=O)[O-])cc1OC	nt	37	72*	25	98*	86*	-8	Scp-1 Tm shift=17*
CC(C)Cn1c(C23CC4CC(CC(C4)C2)C3)n[nH]c1=S	130	0	11	-1	0	nt	nt
